Target: T1, Adenosine deaminase (Bos taurus) (UniProt P56658)
T1 sequence (whole entry): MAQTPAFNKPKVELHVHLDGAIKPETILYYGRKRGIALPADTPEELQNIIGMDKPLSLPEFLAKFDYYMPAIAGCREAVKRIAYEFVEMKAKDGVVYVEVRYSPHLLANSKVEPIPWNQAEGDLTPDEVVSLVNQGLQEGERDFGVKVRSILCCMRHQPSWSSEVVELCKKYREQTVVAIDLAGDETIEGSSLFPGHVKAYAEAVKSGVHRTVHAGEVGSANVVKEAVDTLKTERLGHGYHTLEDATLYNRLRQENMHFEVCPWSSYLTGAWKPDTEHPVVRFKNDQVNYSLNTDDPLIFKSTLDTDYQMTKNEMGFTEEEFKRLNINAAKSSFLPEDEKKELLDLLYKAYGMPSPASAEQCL
Assay: Relative Vmax value of the compound
Outline: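 Deamination rates followed with calf mucosal ADA (EC 3.5.4.4) in buffer solutions; Km and Vmax relative to adenosine as substrate; inhibition (Ki) assessed with adenosine as substrate.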

Relative Vmax: 1
SMILES: Nc1ncnc2c1ncn2[C@@H]1O[C@H](CO)[C@@H](O)[C@H]1O

Source: ChEMBL document CHEMBL1134486, “Synthesis and biological evaluation of purine-containing butenolides” (J Med Chem, 2001)
